Calls of active or inactive are those of the source. No cut-off for these calls is given here.
How the values were obtained:
[1] = Toxicity in NOD/SCID mouse assessed as animal death rate at 5 mg/kg, ip dosed 3 times per week and measured after 24 days of treatment; assay type: organism-based; settings: in vivo, time 24 day, read-out: Activity
Method in brief: (§1)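 Six-week-old male NOD/SCID mice, 4 per group, received 5 mg/kg IP every other day, three times per week. Animals were monitored throughout dosing and euthanized after 24 days of treatment. Survival over the dosing period was plotted as a survival curve.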

[2] = molecular target: Phosphatidylinositol 4,5-bisphosphate 3-kinase catalytic subunit gamma isoform (Homo sapiens) (UniProt P48736); assay: Inhibition of PI3Kgamma in human SUDHL-10 cells assessed as inhibition of cell viability at 100 nM after 72 hrs by CellTiter-Glo luminescent assay; assay type: cell-based; settings: SU-DHL-10
[3] = molecular target: Phosphatidylinositol 4,5-bisphosphate 3-kinase catalytic subunit gamma isoform (Homo sapiens) (UniProt P48736); assay: Inhibition of PI3Kgamma in human SUDHL-6 cells assessed as inhibition of cell viability at 100 nM after 72 hrs by CellTiter-Glo luminescent assay; assay type: cell-based; settings: SU-DHL-6
[4] = molecular target: Phosphatidylinositol 4,5-bisphosphate 3-kinase catalytic subunit gamma isoform (Homo sapiens) (UniProt P48736); assay: Inhibition of PI3Kgamma in human MOLT-4 cells assessed as inhibition of cell viability at 100 nM after 72 hrs by CellTiter-Glo luminescent assay; assay type: cell-based
[5] = molecular target: Phosphatidylinositol 4,5-bisphosphate 3-kinase catalytic subunit gamma isoform (Homo sapiens) (UniProt P48736); assay: Inhibition of PI3Kgamma in human LCL-1 cells assessed as inhibition of cell viability at 100 nM after 72 hrs by CellTiter-Glo luminescent assay; assay type: cell-based
[6] = molecular target: Phosphatidylinositol 4,5-bisphosphate 3-kinase catalytic subunit gamma isoform (Homo sapiens) (UniProt P48736); assay: Inhibition of PI3Kgamma in human RPMI-8226 cells assessed as inhibition of cell viability at 100 nM after 72 hrs by CellTiter-Glo luminescent assay; assay type: cell-based
[7] = Toxicity in NOD/SCID mouse assessed as animal survival at 10 mg/kg, ip dosed 3 times per week and measured after 24 days of treatment; assay type: organism-based; settings: in vivo, time 24 day
[8] = molecular target: Phosphatidylinositol 4,5-bisphosphate 3-kinase catalytic subunit gamma isoform (Homo sapiens) (UniProt P48736); assay: Inhibition of PI3Kgamma in human Raji cells assessed as inhibition of cell viability at 100 nM after 72 hrs by CellTiter-Glo luminescence assay; assay type: cell-based
[9] = Toxicity in NOD/SCID mouse assessed as animal survival at 5 mg/kg, ip dosed 3 times per week and measured after 24 days of treatment; assay type: organism-based; settings: in vivo, time 24 day; method in brief: as §1
[10] = Toxicity in NOD/SCID mouse assessed as animal survival at 5 to 10 mg/kg, ip dosed 3 times per week and measured at >3 weeks of treatment; assay type: organism-based; settings: in vivo, 504 h, dose 5-10 mg/kg

Sequence of Phosphatidylinositol 4,5-bisphosphate 3-kinase catalytic subunit gamma isoform (Homo sapiens) (P48736 whole entry, looked up, canonical isoform): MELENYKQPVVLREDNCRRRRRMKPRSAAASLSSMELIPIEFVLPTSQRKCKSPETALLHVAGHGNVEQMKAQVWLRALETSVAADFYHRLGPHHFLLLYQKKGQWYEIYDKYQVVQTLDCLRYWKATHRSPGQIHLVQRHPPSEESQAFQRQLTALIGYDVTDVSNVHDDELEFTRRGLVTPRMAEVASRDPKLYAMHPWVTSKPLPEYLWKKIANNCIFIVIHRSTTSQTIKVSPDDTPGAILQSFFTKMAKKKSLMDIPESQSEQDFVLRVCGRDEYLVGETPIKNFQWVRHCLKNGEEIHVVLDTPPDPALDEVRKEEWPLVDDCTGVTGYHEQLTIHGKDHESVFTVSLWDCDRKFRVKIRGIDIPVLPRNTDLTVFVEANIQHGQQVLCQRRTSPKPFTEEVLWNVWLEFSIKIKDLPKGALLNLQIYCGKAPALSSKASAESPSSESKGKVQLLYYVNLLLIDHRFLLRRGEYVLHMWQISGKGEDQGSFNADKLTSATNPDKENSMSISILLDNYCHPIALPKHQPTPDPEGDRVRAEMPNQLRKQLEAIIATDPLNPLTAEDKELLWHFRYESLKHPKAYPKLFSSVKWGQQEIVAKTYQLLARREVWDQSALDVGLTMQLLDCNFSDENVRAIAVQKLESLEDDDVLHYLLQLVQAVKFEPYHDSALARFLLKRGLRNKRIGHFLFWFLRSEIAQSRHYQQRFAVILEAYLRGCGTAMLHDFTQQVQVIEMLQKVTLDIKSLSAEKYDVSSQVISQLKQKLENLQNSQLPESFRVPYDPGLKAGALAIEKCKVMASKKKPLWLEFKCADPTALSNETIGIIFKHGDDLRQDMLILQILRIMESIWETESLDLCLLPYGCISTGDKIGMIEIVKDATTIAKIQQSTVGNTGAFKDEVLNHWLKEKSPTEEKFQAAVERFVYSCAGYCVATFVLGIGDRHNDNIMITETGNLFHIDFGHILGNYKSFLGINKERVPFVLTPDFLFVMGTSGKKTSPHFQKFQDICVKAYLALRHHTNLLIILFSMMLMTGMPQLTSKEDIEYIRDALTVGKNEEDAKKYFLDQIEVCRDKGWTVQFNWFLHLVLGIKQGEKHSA

What does the source list for `COC(=O)[C@@]12OC[C@]34[C@H]([C@@H](O)[C@@H]1O)[C@@]1(C)CC(=O)C(O)=C(C)[C@@H]1C[C@H]3OC(=O)[C@H](OC(=O)C=C(C)C)[C@@H]24`?
mortality at 576 h [1]: 25%; inhibition [2]: Active; inhibition [3]: Active; inhibition [4]: Active; inhibition [5]: Active; inhibition [6]: Active; survival at 576 h [7]: 25%; inhibition [8]: Active; survival at 576 h [9]: 75%

With `COC(=O)[C@@]12OC[C@]34[C@H]([C@@H](O)[C@@H]1O)[C@@]1(C)CC(=O)C(OC(=O)C[C@H](C)N)=C(C)[C@@H]1C[C@H]3OC(=O)[C@H](OC(=O)C=C(C)C)[C@@H]24` as the compound, how does the Activity [10] read?
Its Activity is “Non-Toxic”.

What about the inhibition [8] of the same compound?
The inhibition was “Active”.

And the survival at 576 h [9]?
The survival at 576 h was 100%.

With `COC(=O)[C@@]12OC[C@]34[C@H]([C@@H](O)[C@@H]1O)[C@@]1(C)CC(=O)C(OC(=O)CNC(=O)OC(C)(C)C)=C(C)[C@@H]1C[C@H]3OC(=O)[C@H](OC(=O)C=C(C)C)[C@@H]24` as the compound, how does the survival at 576 h [7] read?
Its survival at 576 h is 0%.

And the inhibition [8]?
Its inhibition is “Active”.

And the survival at 576 h [9]?
Its survival at 576 h is 50%.

For `COC(=O)[C@@]12OC[C@]34[C@H]([C@@H](O)[C@@H]1O)[C@@]1(C)CC(=O)C(OC(=O)CNC(=O)CNC(=O)CN)=C(C)[C@@H]1C[C@H]3OC(=O)[C@H](OC(=O)C=C(C)C)[C@@H]24`, which inhibition [2] is on record?
Its inhibition is “Active”.

And the inhibition [3]?
The inhibition was “Active”.

What about the inhibition [4] of the same compound?
Its inhibition is “Active”.

And the inhibition [5]?
Its inhibition is “Active”.

And the inhibition [6]?
The inhibition was “Active”.

And the inhibition [8]?
The inhibition was “Active”.
